In ChEMBL document CHEMBL3392968 (Eur J Med Chem, 2015):
pIC50, pKi: −log10 of the molar value. In brackets after ≈: the same amount, converted by molar mass. Activity calls are given as the source filed them. The calls are words filed in the database; no cut-off is given here.

What was measured:
[1] = tested on: Plasma; experiment: Stability in human plasma assessed pseudo-first-order rate constant at 1 mg/mL by HPLC method; format: ADME, cell-free
Summary of the method: (§1)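 Human or rat plasma, obtained from citrated blood (0.3% citric acid) centrifuged at 3000 × g, diluted to 80% with 0.02 M phosphate buffer pH 7.4, incubated with compound at 37 °C. Samples centrifuged at 5000 × g; supernatant analysed by RP-C18 HPLC; remaining intact compound plotted against time to obtain kobs and half-life.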

[2] = Stability in rat plasma assessed half life at 1 mg/mL by HPLC method; format: ADME, cell-free; summary of the method: as §1
[3] = tested on: C6; experiment: Induction of cell cycle arrest in rat C6 cells assessed as accumulation at G2/M phase after 24 and 48 hrs by propidium iodide staining based flow cytometry; format: functional
Summary of the method: (§2)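 C6 cells at 5 µM. About 3 × 10^5 cells fixed in 70% cold ethanol overnight at 4 °C, then stained with 20 µg/mL PI plus 100 µg/mL RNase (final). 10^4 cells analysed by flow cytometry (linear FL3), with doublets excluded by FL3-Area/Width gating; G1, S and G2/M fractions taken from DNA content.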

[4] = Stability in pH 7.4 0.02 M phosphate buffer containing 0.1% (v/v) Cremophor ELP assessed as pseudo-first-order rate constant […] by HPLC method; format: physicochemical
Summary of the method: (§3)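 Reaction started by adding 1 mL of a 10^-4 M acetonitrile stock to 10 mL of buffer at 37 ± 0.5 °C. Buffers: pH 7.4, 0.02 M phosphate; pH 1.3, 0.02 M chloridric; both with 0.1% (v/v) Cremophor ELP. Followed by RP-C18 HPLC; run in triplicate, with mean rate constants reported.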

[5] = tested on: C6; experiment: Antimigratory activity against rat C6 cells assessed as cell migration level at 5 uM after 24 hrs by transwell chamber assay (reference value: 60%); format: functional, cell-based
Summary of the method: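 C6 cells grown to 70-80% confluency, serum-starved 24 h, then seeded at 10^5 cells/mL in serum-free HAM'S F12 into the upper chamber of an 8 µm-pore transwell; lower chamber held medium with 5% FCS. Compounds (5 µM final) added 2 h after seeding; 24 h at 37 °C. Migrated cells methanol-fixed, DAPI-stained, counted in five fields, scaled to insert area, expressed as % of cells seeded.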

[6] = tested on: C6; experiment: Cytotoxicity against rat C6 cells assessed as reduction in cell viability at 0.1 to 5 uM after 48 hrs by MTT assay; format: functional
Summary of the method: (§4)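 C6 cells (HAM'S F12, 10% FBS, 2 mM glutamine, 37 °C, 5% CO2) seeded at 5 × 10^4 cells/well and exposed to 0.1–5 µM for 24, 48 or 72 h. MTT reduction read at 570 nm; viability = A_sample/A_vehicle control × 100. Four independent experiments.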

[7] = target: T1, Histone deacetylase (Rattus norvegicus) (UniProt Q6P6W3+Q99P99+Q99P96+Q4QQW4+Q99P97+Q5RJZ2+B1WBY8); experiment: Inhibition of HDAC in rat C6 cells assessed as increase in histone H3 acetylation at 5 uM after 15 hrs by flow cytometry; format: cell-based
Summary of the method: (§5)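 C6 cells treated at 5 µM for 6, 15 or 24 h, with DMSO vehicle as control. Fixed in 1% paraformaldehyde, permeabilized with 0.1% Triton X-100, blocked in goat serum. Stained with anti-acetyl-H3 (Lys9) rabbit mAb (1:100, 1 h on ice), then FITC anti-rabbit IgG (20 µg/mL, 45 min). About 10000 events at 488 nm; acetylation quantified from MFI.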

[8] = tested on: C6; experiment: Cytotoxicity against rat C6 cells assessed as reduction in cell viability at 0.1 to 5 uM after 72 hrs by MTT assay; format: functional; summary of the method: as §4
[9] = tested on: C6; experiment: Cytotoxicity against rat C6 cells assessed as reduction in cell viability at 0.1 to 5 uM after 24 hrs by MTT assay; format: functional, cell-based; summary of the method: as §4
[10] = tested on: C6; experiment: Drug metabolism in rat C6 cells assessed as metabolite formation at 5 uM incubated for 24 hrs at 37 degC by LC/MS spectrometry; format: ADME, cell-based; conditions: c6, 24 h
Summary of the method: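 Glioma C6 cells incubated with 5 µM for 24 h at 37 °C. Cell lysates (2 mg) analysed by LC-MS, compared with untreated control lysates, to detect metabolite ions.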

[11] = tested on: C6; experiment: Induction of cell cycle arrest in rat C6 cells assessed as accumulation at G1 phase after 24 and 48 hrs by propidium iodide staining based flow cytometry; format: functional; summary of the method: as §2
[12] = Solubility in water at 50 mg incubated at 25 degC for 1 hr by HPLC method; format: physicochemical
[13] = tested on: Plasma; experiment: Stability in rat plasma assessed pseudo-first-order rate constant at 1 mg/mL by HPLC method; format: ADME, cell-free; summary of the method: as §1
[14] = tested on: C6; experiment: Induction of cell cycle arrest in rat C6 cells assessed as accumulation at S phase after 24 and 48 hrs by propidium iodide staining based flow cytometry; format: functional; summary of the method: as §2
[15] = Effective permeability of the compound by PAMPA method; format: ADME; conditions: read-out: Peff
Summary of the method: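 PAMPA using a porcine polar brain lipid–impregnated filter. Donor: phosphate buffer pH 7.4/pH 6.5 with 500 µM compound and 20% iPrOH co-solvent; acceptor: same buffer. Incubated 18 h at room temperature; donor and acceptor concentrations measured by HPLC; Peff calculated from volumes, filter area (0.28 cm2) and time.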

[16] = Stability in pH 7.4 0.02 M phosphate buffer containing 0.1% (v/v) Cremophor ELP assessed as half life at […] by HPLC method; format: physicochemical; summary of the method: as §3
[17] = tested on: C6; experiment: Induction of necrosis in rat C6 cells after 25 to 72 hrs by Annexin-V/propidium iodide staining based flow cytometry; format: functional; conditions: in the assay text read “24 to 72 hrs” for “25 to 72 hrs”
Summary of the method: (§6)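 C6 cells treated at 5 µM for 24, 48 and 72 h. 2.5 × 10^5 cells stained with Annexin-V-FITC (10 min, room temperature, dark), then PI 5 µg/mL. At least 10^4 events collected (FL1/FL3). Late apoptotic cells were Annexin-V+/PI+; necrotic cells were Annexin-V−/PI+.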

[18] = tested on: C6; experiment: Induction of late apoptosis in rat C6 cells after 25 to 72 hrs by Annexin-V/propidium iodide staining based flow cytometry; format: functional; conditions: in the assay text read “24 to 72 hrs” for “25 to 72 hrs”; summary of the method: as §6
[19] = Stability in pH 1.3 0.02 M […] buffer containing 0.1% (v/v) Cremophor ELP assessed as pseudo-first-order rate constant […] by HPLC method; format: physicochemical; summary of the method: as §3
[20] = target: T1, Histone deacetylase (Rattus norvegicus); experiment: Inhibition of HDAC in rat C6 cells assessed as increase in histone H3 acetylation at 5 uM after 6 hrs by flow cytometry (reference value: 4.5%); format: cell-based; set-up: scale not given: the % may be the effect or the level left; summary of the method: as §5
[21] = tested on: C6; experiment: Induction of cell cycle arrest in rat C6 cells assessed as increase in accumulation at S phase after 72 hrs by propidium iodide staining based flow cytometry; format: functional; summary of the method: as §2
[22] = Stability in pH 1.3 0.02 M […] buffer containing 0.1% (v/v) Cremophor ELP assessed as half life […] by HPLC method; format: physicochemical; summary of the method: as §3
[23] = Stability in human plasma assessed half life at 1 mg/mL by HPLC method; format: ADME, cell-free; summary of the method: as §1
[24] = Displacement of [3H]-DTG from sigma 2 receptor guinea pig brain membranes incubated for 120 mins by scintillation counting method; set-up: species or system Cavia porcellus, Membrane
Summary of the method: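 Guinea pig brain membranes (360 µg protein) with 3 nM [3H]DTG and test compound (10^-5 to 10^-10 M) in 50 mM Tris-HCl pH 8.0, 120 min at room temperature, with 400 nM (+)-SKF10,047 masking σ1 sites. Nonspecific binding with 5 µM DTG; PEI-presoaked GF/B filtration, scintillation counting, Ki by EBDA/LIGAND.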

[25] = target: Sigma non-opioid intracellular receptor 1 (Cavia porcellus, UniProt Q60492); experiment: Displacement of [3H]-(+)-pentazocine from sigma 1 receptor guinea pig brain membranes incubated for 150 mins by scintillation counting method; set-up: species or system Membrane
Sequence of Sigma non-opioid intracellular receptor 1 (Q60492 whole entry): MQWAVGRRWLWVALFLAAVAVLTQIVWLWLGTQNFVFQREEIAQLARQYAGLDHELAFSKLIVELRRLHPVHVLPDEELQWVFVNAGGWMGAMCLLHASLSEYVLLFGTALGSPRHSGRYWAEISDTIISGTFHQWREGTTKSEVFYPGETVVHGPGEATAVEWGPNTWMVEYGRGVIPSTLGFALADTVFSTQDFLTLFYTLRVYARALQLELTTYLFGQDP

[26] = tested on: C6; experiment: Cytotoxicity against rat C6 cells assessed as reduction in cell viability at 0.5 to 5 uM after 24 hrs by MTT assay; format: functional; summary of the method: as §4
[27] = target: D(2) dopamine receptor (Rattus norvegicus, UniProt P61169); experiment: Displacement of [3H]-spiperone from dopamine D2 receptor in rat striatum by scintillation counting method
Sequence of D(2) dopamine receptor (P61169 whole entry): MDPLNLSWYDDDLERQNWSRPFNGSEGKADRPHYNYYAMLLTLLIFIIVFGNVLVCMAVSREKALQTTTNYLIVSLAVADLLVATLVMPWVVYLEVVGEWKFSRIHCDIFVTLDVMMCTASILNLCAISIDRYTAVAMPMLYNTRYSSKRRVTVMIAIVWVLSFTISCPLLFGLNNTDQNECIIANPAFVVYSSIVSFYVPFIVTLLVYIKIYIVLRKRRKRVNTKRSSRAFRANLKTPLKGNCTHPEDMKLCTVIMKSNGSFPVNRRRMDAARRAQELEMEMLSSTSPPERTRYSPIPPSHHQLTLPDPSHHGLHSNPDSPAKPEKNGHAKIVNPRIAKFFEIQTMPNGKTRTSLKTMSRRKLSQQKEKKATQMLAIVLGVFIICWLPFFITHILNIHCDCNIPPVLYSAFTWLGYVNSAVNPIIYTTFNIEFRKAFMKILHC

[28] = target: D(3) dopamine receptor (Rattus norvegicus, UniProt P19020); experiment: Displacement of [3H]-7-OH-DPAT from dopamine D3 receptor in rat olfactory tubercle by scintillation counting method; format: tissue-based
Sequence of D(3) dopamine receptor (P19020 whole entry): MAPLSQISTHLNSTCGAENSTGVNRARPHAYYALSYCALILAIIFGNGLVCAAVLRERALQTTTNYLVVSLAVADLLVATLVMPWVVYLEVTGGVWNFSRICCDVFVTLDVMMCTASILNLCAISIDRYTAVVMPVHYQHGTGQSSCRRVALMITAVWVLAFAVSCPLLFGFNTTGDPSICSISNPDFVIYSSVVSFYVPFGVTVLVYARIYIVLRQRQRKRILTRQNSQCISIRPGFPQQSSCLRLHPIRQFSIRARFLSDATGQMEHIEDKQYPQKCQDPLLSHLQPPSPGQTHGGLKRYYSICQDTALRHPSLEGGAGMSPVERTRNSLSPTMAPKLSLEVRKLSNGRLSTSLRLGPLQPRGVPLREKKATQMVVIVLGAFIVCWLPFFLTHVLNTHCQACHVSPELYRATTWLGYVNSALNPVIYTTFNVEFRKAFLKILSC

[29] = tested on: C6; experiment: Induction of late apoptosis in rat C6 cells after 24 to 72 hrs by Annexin-V/propidium iodide staining based flow cytometry
[30] = tested on: C6; experiment: Induction of necrosis in rat C6 cells after 24 to 72 hrs by Annexin-V/propidium iodide staining based flow cytometry
[31] = target: T1, Histone deacetylase (Rattus norvegicus); experiment: Inhibition of HDAC in rat C6 cells assessed as increase in histone H3 acetylation at 5 uM after 24 hrs by flow cytometry (reference value: 4.5%); format: cell-based; set-up: scale not given: the % may be the effect or the level left; summary of the method: as §5

| SMILES | K [1] [h⁻¹] | half-life at 1 mg/mL [2] [h] | Activity [7] | K [13] [h⁻¹] | Activity [20] | half-life at 1 mg/mL [23] [h] | pKi [24] | Activity [3] | Activity [5] | Activity [6] | Activity [8] [%] | Activity [9] | Activity [11] | Activity [14] | Activity [21] | pKi [28] | other results |
| --- | --- | --- | --- | --- | --- | --- | --- | --- | --- | --- | --- | --- | --- | --- | --- | --- | --- |
| O=C(CCCc1ccccc1)OC(CCCN1CCC(O)(c2ccc(Cl)cc2)CC1)c1ccc(F)cc1 (racemic) | 0.008 | 0.108 | inactive | 6.41 | 14% | 92 | – | inactive | Active | 60% | 40 | Dose-dependent effect | inactive | inactive | Active | – | K [4]: 0.005 h⁻¹; pIC50 ([9]; C6, 24 h): 5.30; Drug metabolism [10]: metabolite_detected; solubility at 1 h [12]: 1.2 µg/mL (≈ 2.29 µM); Papp [15]: 5.25 ×10⁻⁶ cm/s; half-life at 10000 µM [16]: 127 h; Activity [17]: 35%; Activity [18]: 35%; K [19]: 0.005 h⁻¹; half-life at 10000 µM [22]: 140 h |
| OC(CCCN1CCC(O)(c2ccc(Cl)cc2)CC1)c1ccc(F)cc1 (racemic) [HYDROXYHALOPERIDOL] | – | – | inactive | – | inactive | – | 8.70 | inactive | inactive | inactive | – | – | inactive | inactive | inactive | – | – |
| O=C(CCCc1ccccc1)O[C@H](CCCN1CCC(O)(c2ccc(Cl)cc2)CC1)c1ccc(F)cc1 | 0.008 | 0.312 | inactive | 2.22 | 16.1% | 84.3 | 7.28 | inactive | Active | 60% | 40 | Dose-dependent effect | inactive | inactive | Active | < 5.30 | pKi [25]: 7.06; Activity [26]: 40%; pKi [27]: < 5.30; Activity [17]: 40%; Activity [18]: 40%; Activity [31]: 7.2% |
| O[C@H](CCCN1CCC(O)(c2ccc(Cl)cc2)CC1)c1ccc(F)cc1 | – | – | – | – | – | – | 7.49 | – | – | – | – | – | – | – | – | 5.89 | – |
| O[C@@H](CCCN1CCC(O)(c2ccc(Cl)cc2)CC1)c1ccc(F)cc1 | – | – | – | – | – | – | 8.01 | – | – | – | – | – | – | – | – | 6.45 | – |

More lines, main results first:

| K [1] [h⁻¹] | half-life at 1 mg/mL [2] [h] | Activity [7] | K [13] [h⁻¹] | Activity [20] | half-life at 1 mg/mL [23] [h] | pKi [24] | SMILES | Activity [3] | Activity [5] | Activity [6] | Activity [8] [%] | Activity [9] | Activity [11] | Activity [14] | Activity [21] | pKi [28] | other results |
| --- | --- | --- | --- | --- | --- | --- | --- | --- | --- | --- | --- | --- | --- | --- | --- | --- | --- |
| – | – | inactive | – | 14% | – | – | O=C(O)CCCc1ccccc1 [PHENYLBUTANOIC ACID] | inactive | inactive | – | – | – | inactive | inactive | inactive | – | – |
| 0.008 | 0.224 | inactive | 3.09 | inactive | 90.7 | 6.93 | O=C(CCCc1ccccc1)O[C@@H](CCCN1CCC(O)(c2ccc(Cl)cc2)CC1)c1ccc(F)cc1 | inactive | Active | 60% | 40 | Dose-dependent effect | inactive | inactive | Active | < 5.30 | pKi [25]: 6.64; Activity [26]: 50%; pKi [27]: < 5.30; Activity [29]: 25%; Activity [30]: 25% |
| – | – | – | – | – | – | 7.74 | O=C(CCCN1CCC(O)(c2ccc(Cl)cc2)CC1)c1ccc(F)cc1 [HALOPERIDOL] | – | – | – | – | – | – | – | – | – | – |
| – | – | – | – | – | – | 7.66 | Cc1ccccc1NC(=N)Nc1ccccc1C [DITOLYLGUANIDINE] | – | – | – | – | – | – | – | – | – | – |
